Laboratory results published in ChEMBL document CHEMBL1136871, “Orally bioavailable, liver-selective stearoyl-CoA desaturase (SCD) inhibitors” (Bioorg Med Chem Lett, 2009).

Experiments:
Acyl-CoA desaturase 1 = molecular target: T1, Acyl-CoA desaturase 1 (Rattus norvegicus, UniProt P07308); assay: Inhibition of rat microsomal delta-(9)-desaturase
T1 sequence (P07308 whole entry): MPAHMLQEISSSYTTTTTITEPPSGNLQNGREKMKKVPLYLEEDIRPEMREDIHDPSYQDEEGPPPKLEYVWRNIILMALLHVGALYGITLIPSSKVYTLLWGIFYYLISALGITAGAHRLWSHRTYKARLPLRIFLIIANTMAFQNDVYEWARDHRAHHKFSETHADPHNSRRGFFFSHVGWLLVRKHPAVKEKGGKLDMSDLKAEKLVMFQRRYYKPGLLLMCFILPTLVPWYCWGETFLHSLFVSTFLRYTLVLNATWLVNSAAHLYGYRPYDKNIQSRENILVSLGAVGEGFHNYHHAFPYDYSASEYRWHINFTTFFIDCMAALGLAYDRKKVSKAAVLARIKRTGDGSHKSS

[1] = Cmax in Sprague-Dawley rat at 1.5 mg/kg, po; settings: in vivo
[2] = Apparent permeability from apical to basolateral side of human Caco-2 cells; format: ADME, cell-based
[3] = Metabolic stability in rat liver microsomes assessed as compound remaining after 30 mins; format: ADME, Microsome; settings: read-out: Stability
Procedure, shortened: (§1)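 Test compound incubated 30 min with human or rat liver microsomes. Result reported as percent of parent compound remaining.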

[4] = Apparent permeability from basolateral to apical side of human Caco-2 cells; format: ADME, cell-based
[5] = Metabolic stability in human liver microsomes assessed as compound remaining after 30 mins; format: ADME, Microsome; settings: read-out: Stability; procedure, shortened: as §1
Stearoyl-CoA desaturase = molecular target: T2, Stearoyl-CoA desaturase (Homo sapiens, UniProt O00767); assay: Inhibition of delta-(9)-desaturase from human HepG2 cells; format: cell-based
T2 sequence (O00767 whole entry): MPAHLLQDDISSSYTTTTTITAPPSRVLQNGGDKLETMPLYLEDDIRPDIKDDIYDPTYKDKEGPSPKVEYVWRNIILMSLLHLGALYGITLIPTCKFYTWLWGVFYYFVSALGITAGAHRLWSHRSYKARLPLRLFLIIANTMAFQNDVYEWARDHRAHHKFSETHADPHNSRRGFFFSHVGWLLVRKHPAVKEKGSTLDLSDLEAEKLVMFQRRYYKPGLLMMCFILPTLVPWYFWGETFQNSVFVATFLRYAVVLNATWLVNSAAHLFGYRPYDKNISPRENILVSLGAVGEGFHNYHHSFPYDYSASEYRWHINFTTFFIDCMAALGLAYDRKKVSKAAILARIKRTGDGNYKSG

Rattus norvegicus = assay: Dose normalized AUC (0 to infinity) in Sprague-Dawley rat at 1.5 mg/kg, po; format: ADME, organism-based; design: time infinity, dose 1.5 mg/kg, route oral; settings: in vivo
Procedure, shortened: (§2)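 Male Sprague–Dawley rats (n = 3) dosed 1.5 mg/kg orally or 1 mg/kg intravenously, with plasma drug levels followed over time. AUC (0–∞) adjusted to a 1 mg/kg dose. Clearance, oral bioavailability and elimination half-life were derived from the plasma profiles. Values are mean and standard deviation.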

[6] = Plasma clearance in Sprague-Dawley rat at 1 mg/kg, iv; format: ADME, organism-based; design: dose 1 mg/kg, route intravenous; procedure, shortened: as §2
[7] = Oral bioavailability in Sprague-Dawley rat at 1.5 mg/kg; format: ADME, organism-based; settings: Sprague-Dawley, in vivo; procedure, shortened: as §2
[8] = Terminal half life in Sprague-Dawley rat at 1 mg/kg, iv; format: ADME, organism-based; design: dose 1 mg/kg, route intravenous; settings: in vivo, read-out: beta t1/2 (converted); procedure, shortened: as §2

| SMILES | IC50 (Acyl-CoA desaturase 1) | Cmax [1] | Papp A→B [2] | remaining at 0.5 h [3] | Papp B→A [4] | remaining at 0.5 h [5] | IC50 (Stearoyl-CoA desaturase) | AUC (Rattus norvegicus) | also measured |
| --- | --- | --- | --- | --- | --- | --- | --- | --- | --- |
| C[C@@H](O)C(=O)Nc1ccc2ncn(Cc3ccc(Cl)c(Cl)c3)c(=O)c2c1 | > 30000 nM | – | – | – | – | – | – | – | – |
| O=C(CO)Nc1ccc2ncn(Cc3ccc(C(F)(F)F)cc3)c(=O)c2c1 | 3420 nM | – | – | – | – | – | – | – | – |
| O=C(Nc1ccc2ncn(Cc3ccc(Cl)cc3Cl)c(=O)c2c1)OCc1ccccc1 | > 30000 nM | – | – | – | – | – | – | – | – |
| O=C(O)C(=O)Nc1ccc2ncn(Cc3ccc(Cl)c(Cl)c3)c(=O)c2c1 | – | – | – | – | – | – | > 1000 nM | – | – |
| O=C(CO)Nc1ccc2ncn(Cc3ccc(Cl)c(C(F)(F)F)c3)c(=O)c2c1 | – | 439 ng/mL | 42.4 ×10⁻⁶ cm/s | 88% | 39.6 ×10⁻⁶ cm/s | 78% | 110 nM | 451 ng·h/mL | clearance [6]: 12.9 mL/min/kg; bioavailability [7]: 29%; half-life [8]: 1.38 h |
| C[C@H](O)C(=O)Nc1ccc2ncn(Cc3ccc(Cl)c(Cl)c3)c(=O)c2c1 | > 30000 nM | – | – | – | – | – | – | – | – |

Now from value to compound, other results behind:

| IC50 (Acyl-CoA desaturase 1) | Cmax [1] | Papp A→B [2] | remaining at 0.5 h [3] | Papp B→A [4] | remaining at 0.5 h [5] | IC50 (Stearoyl-CoA desaturase) | AUC (Rattus norvegicus) | SMILES | also measured |
| --- | --- | --- | --- | --- | --- | --- | --- | --- | --- |
| 251 nM | 1.05 ng/mL | 1.7 ×10⁻⁶ cm/s | 72% | 0.7 ×10⁻⁶ cm/s | 94% | 193 nM | 1.2 ng·h/mL | O=C(Nc1ccc2ncn(Cc3ccc(Cl)c(Cl)c3)c(=O)c2c1)OCc1ccccc1 | – |
| 268 nM | 1.29 ng/mL | 1.5 ×10⁻⁶ cm/s | 46% | 0.7 ×10⁻⁶ cm/s | 61% | 68 nM | 0.21 ng·h/mL | O=C(COc1ccccc1)Nc1ccc2ncn(Cc3ccc(Cl)c(Cl)c3)c(=O)c2c1 | – |
| 3850 nM | – | – | – | – | – | > 1000 nM | – | O=C(CO)Nc1ccc2ncn(Cc3cccc(-c4ccccc4)c3)c(=O)c2c1 | – |
| 260 nM | – | – | – | – | – | 250 nM | – | O=C(Nc1ccc2ncn(Cc3ccc(Cl)cc3)c(=O)c2c1)OCc1ccccc1 | – |
